Consider 19 compounds from ChEMBL document CHEMBL1687814, “Testing nucleoside analogues as inhibitors of Bacillus anthracis spore germination in vitro and in macrophage cell culture” (Antimicrob Agents Chemother, 2010).

The test system of data set [1] is Bacillus anthracis. Nature of the data set: Antibacterial activity against Bacillus anthracis Sterne 34F2 infected in mouse J774A.1 cells assessed as protection against bacteria-induced cytotoxicity using propidium iodide staining after 3 hrs measured every hours for up to 7 hrs. The data set is classed as functional, organism-based.
In another data set the test system is J774.A1. Nature of the data set: Cytotoxicity against mouse J774A1 cells. The data set is classed as cell-based. In a few lines:
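Uninfected J774A.1 macrophages, seeded at 8 × 10^5 cells/ml in serum-free DMEM, were given analogues at various final concentrations. Necrosis was assessed by 20 μM propidium iodide fluorescence at 617 nm, in parallel with the infected wells.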

Data set [2] deals with Bacillus anthracis. Kind of data set: Inhibition of inosine/L-alanine-induced Bacillus anthracis Sterne 34F2 spore germination pretreated for 15 mins before inosine/L-alanine challenge. The data set is classed as functional, organism-based.
[3] abbreviates: Bacillus anthracis, Sterne 34F2, read-out: IC50.
Setting [4] is: Bacillus anthracis, Sterne 34F2, J774.A1, read-out: IC50.

Consider `Nc1nc(=O)[nH]c2c1ncn2[C@@H]1O[C@H](CO)[C@@H](O)[C@H]1O` [ISOGUANOSINE], for which the IC50 result in the data set with Bacillus anthracis [1] and in the data set with Bacillus anthracis [2] was “Not Active” each time. Also, the Activity result in the data set with J774.A1 is on record as “Non-toxic”.

With `CN(C)c1ncnc2c1ncn2[C@@H]1O[C@H](CO)[C@@H](O)[C@H]1O`, the IC50 result with Bacillus anthracis [1] and in the data set with Bacillus anthracis [2] was “Not Active” throughout. Also, the Activity result in the data set on J774.A1 was “Non-toxic”.

Take `C[n+]1cn([C@@H]2O[C@H](CO)[C@@H](O)[C@H]2O)c2nc[nH]c(=O)c21`: the IC50 result with Bacillus anthracis [1] and in the data set with Bacillus anthracis [2] was “Not Active” each time. Also, in the data set with J774.A1, the Activity entry is reported as “Non-toxic”.

For `c1ccc(CNc2ncnc3nc[nH]c23)cc1` [6-BENZYLAMINOPURINE], the figures for the IC50 result in the data set on Bacillus anthracis [1] and with Bacillus anthracis [2] (setting [3]) were “Not Active” and 1550 µM, respectively. In the data set with J774.A1, the Activity result is “Non-toxic”.

On to `O=c1ncnc2n([C@H]3O[C@@H](CO)[C@H](O)[C@@H]3O)[nH]cc1-2` [ALLOPURINOL RIBOSIDE], for which the half-inhibitory concentration (IC50) (as a rule, the concentration needed to halve the response being measured) with Bacillus anthracis [1] (setting [4]) was 650 µM; in the data set on Bacillus anthracis [2], “Not Active”. The Activity entry with J774.A1 was “Non-toxic”.

For the compound `Nc1ncc2ncn([C@@H]3O[C@H](CO)[C@@H](O)[C@H]3O)c2n1`, the IC50 entry is “Not Active” in the data set on Bacillus anthracis [1] and 380 µM with Bacillus anthracis [2] (setting [3]). For the same compound, in the data set with J774.A1, the Activity entry was “Non-toxic”.

Take `Nc1nc(Cl)c2ncn([C@@H]3O[C@H](CO)[C@@H](O)[C@H]3O)c2n1`: the IC50 worked out at 190 µM in the data set with Bacillus anthracis [1] (setting [4]) and 890 µM in the data set with Bacillus anthracis [2] (setting [3]). Besides, the Activity entry with J774.A1 is recorded as “Non-toxic”.

For the compound `CCCN(CCC)c1ncnc2c1ncn2[C@@H]1O[C@H](CO)[C@@H](O)[C@H]1O`, the IC50 result with Bacillus anthracis [1] is “Not Active”; with Bacillus anthracis [2] (setting [3]) it was 760 µM. Also, in the data set on J774.A1, the Activity result is “Non-toxic”.

Turning to `Nc1nc(Cl)c2nc[nH]c2n1` [6-CHLOROGUANINE], the IC50 was 200 µM with Bacillus anthracis [1] (setting [4]) and “Not Active” in the data set on Bacillus anthracis [2]. The Activity result in the data set with J774.A1 is “Non-toxic”.

For `Oc1ncnc2[nH]ncc12` [ALLOPURINOL], the IC50 result with Bacillus anthracis [1] and in the data set on Bacillus anthracis [2] was “Not Active” each time. Moreover, the Activity entry in the data set on J774.A1 is reported as “Non-toxic”.

As for `CCOC(=O)C1CCCN(c2ncnc3c2ncn3[C@@H]2O[C@H](CO)[C@@H](O)[C@H]2O)C1` (stereo not given in full), the IC50 entry in the data set on Bacillus anthracis [1] is “Not Active”; in the data set on Bacillus anthracis [2] (setting [3]) it was 700 µM. Also, the Activity entry in the data set with J774.A1 is given as “Non-toxic”.

Consider `OC[C@H]1O[C@@H](n2cnc3c(Cl)ncnc32)[C@H](O)[C@@H]1O`, for which the IC50 entry in the data set on Bacillus anthracis [1] and in the data set on Bacillus anthracis [2] was “Not Active” throughout. Besides, the Activity result with J774.A1 is “Non-toxic”.

As for `CC(C)=CCNc1ncnc2c1ncn2[C@@H]1O[C@H](CO)[C@@H](O)[C@H]1O` [RIBOPRINE], the IC50 entry in the data set with Bacillus anthracis [1] is “Not Active”; in the data set with Bacillus anthracis [2] (setting [3]), 360 µM. In the data set on J774.A1, the Activity entry is reported as “Non-toxic”.

For the compound `Nc1nc2c(ncn2[C@@H]2O[C@H](CO)[C@@H](O)[C@H]2O)c(=O)[nH]1` [GUANOSINE], the half-inhibitory concentration (IC50) result in the data set with Bacillus anthracis [1] and with Bacillus anthracis [2] was “Not Active” in each case. In the data set on J774.A1, the Activity entry is given as “Non-toxic”.

With `Sc1nc2ccccc2[nH]1` [2-MERCAPTOBENZIMIDAZOLE], the IC50 entry in the data set on Bacillus anthracis [1] and with Bacillus anthracis [2] was “Not Active” in each case. In the data set on J774.A1, the Activity entry was “Non-toxic”.

Take `OC[C@H]1O[C@@H](n2cnc3cncnc32)[C@H](O)[C@@H]1O` [NEBULARINE]: the IC50 result in the data set with Bacillus anthracis [1] and with Bacillus anthracis [2] was “Not Active” each time. Besides, the Activity entry in the data set with J774.A1 is “Non-toxic”.

Turning to `OC[C@H]1O[C@@H](n2cnc3c(SCc4ccccc4)ncnc32)[C@H](O)[C@@H]1O` [6-BENZYLTHIOINOSINE], the values for the IC50 in the data set on Bacillus anthracis [1] (setting [4]) and with Bacillus anthracis [2] (setting [3]) were 1040 µM and 50 µM, respectively. The Activity entry in the data set with J774.A1 is listed as “Non-toxic”.

For the compound `CSc1nc2ccccc2[nH]1`, the IC50 result in the data set with Bacillus anthracis [1] and in the data set with Bacillus anthracis [2] was “Not Active” throughout. In the data set on J774.A1, the Activity entry was “Non-toxic”.

Consider `OC[C@H]1O[C@@H](n2cnc3c(O)ncnc32)[C@H](O)[C@@H]1O` [INOSINE], for which the Activity entry in the data set on J774.A1 is recorded as “Non-toxic”.
